Experimental findings from ChEMBL document CHEMBL3243924, “Synthesis and biological activity of 5-fluoro- and 5-methyl-1,3-oxazine-2,6(3H)-dione” (J Med Chem, 1979) are described below.

Structures are written as SMILES. Bounds are passed on as bounds.

Series [1] in a line: Half life in synthetic growth medium at 37 degC.
Series [2] has as its system Enterococcus faecium. The experiment in a line: Growth inhibition of Streptococcus faecium assessed as [I]/[S] for 50% growth inhibition in presence of 1 uM to 1 mM cytosine. The format is functional.
The nature of series [3]: Stability of the compound in bacterial growth medium assessed as compound degradation at pH 7.2. Conditions: buffer. In outline: (§1)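 Compound held in bacterial growth medium at pH 7.2. Degradation was followed as the time-dependent decrease in UV absorbance at 306 nm.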
Series [4] deals with Enterococcus faecium. Nature of the series: Growth inhibition of Streptococcus faecium assessed as [I]/[S] for 50% growth inhibition in presence of 1 uM to 1 mM 2'-deoxycytidine. In kind it is functional.
Series [5] can be described thus: Stability of the compound in mouse […] cell growth medium assessed as compound degradation.
The subject of series [6] is Enterococcus faecium. Nature of the series: Growth inhibition of Streptococcus faecium assessed as [I]/[S] for 50% growth inhibition in presence of 1 uM to 1 mM thymidine. The format is functional.
The next series has as its system L1210. The experiment in a line: Growth inhibition of mouse L1210 cells. The format is functional.
Series [7] relates to Enterococcus faecium. Nature of the series: Growth inhibition of Streptococcus faecium. The format is functional.
For series [8], the system named is Enterococcus faecium. The experiment in a line: Growth inhibition of Streptococcus faecium assessed as inhibition index [I]/[S] for 50% growth inhibition in presence of 1 uM to 1 mM 2'-deoxyuridine. The format is functional.
Series [9] relates to Enterococcus faecium. The experiment in a line: Growth inhibition of Streptococcus faecium assessed as [I]/[S] for 50% growth inhibition in presence of 1 uM to 1 mM uracil. In kind it is functional.
For another series, the system named is Escherichia coli. The experiment in a line: Growth inhibition of Escherichia coli. In kind it is functional.
In series [10] the test system is Enterococcus faecium. Nature of the series: Growth inhibition of Streptococcus faecium assessed as [I]/[S] for 50% growth inhibition in presence of 1 uM to 1 mM cytidine. The format is functional.
The test system of series [11] is Enterococcus faecium. The experiment in a line: Growth inhibition of Streptococcus faecium assessed as [I]/[S] for 50% growth inhibition in presence of 1 uM to 1 mM thymine. In kind it is functional.
The test system of series [12] is Enterococcus faecium. The experiment in a line: Growth inhibition of Streptococcus faecium assessed as [I]/[S] for 50% growth inhibition in presence of 1 uM to 1 mM uridine. In kind it is functional.
Series [13] in a line: Stability of the compound in bacterial growth medium by UV spectra analysis. Summed up:
as §1

Series [14] can be described thus: Stability of the compound in synthetic growth medium assessed as compound remaining at 37 degC after 16 hrs. In kind it is physicochemical. Conditions: read-out: Stability.

`O=c1[nH]cc(F)c(=O)o1`: the half-life (usually the time needed for the level to fall by half in the phase considered) in series [1] is 4 h. The Ratio is given as 7 in the series with Enterococcus faecium [2]; 10 with Enterococcus faecium [4]; 110 with Enterococcus faecium [6]; 100 in the series with Enterococcus faecium [8]; 90 in the series on Enterococcus faecium [9]; 8 with Enterococcus faecium [10]. In addition, the Ratio was 120 in the series with Enterococcus faecium [11] and 90 in the series with Enterococcus faecium [12]. Also, the Stability result in series [3], in series [5] and in series [13] was “Unstable” each time. The ID50 amounted to 1 ×10⁻⁵ M in the series on L1210, 9 ×10⁻⁸ M in the series on Enterococcus faecium [7] and 1 ×10⁻⁷ M in the series on Escherichia coli.

Turning to `O=c1cc[nH]c(=O)o1`, the remaining at 16 h in [14] was found to be 15%. Also, the values for the ID50 in the series with L1210, in the series with Enterococcus faecium [7] and in the series on Escherichia coli were 4 ×10⁻⁵ M, 2 ×10⁻⁵ M and 4 ×10⁻⁷ M, respectively.

In the case of `Cc1c[nH]c(=O)oc1=O`, the ID50 with L1210 was over 1 ×10⁻⁴ M; in the series on Enterococcus faecium [7], over 1 ×10⁻⁴ M; in the series with Escherichia coli, 3 ×10⁻⁴ M.
